Results taken from ChEMBL document CHEMBL1122809, “Improved synthesis and antitumor activity of 2-bromo-2'-deoxyadenosine” (1984).

Assays:
B16 melanoma (mouse) [1] = experiment: Antitumor activity expressed percentage increase in life span was determined against inoculated B16 melanoma in mice by 11.3 mg/kg dosage of compound (qd3hx8), for days 1,4,7,10
L1210 [2] = experiment: Antitumor activity expressed as life span was determined against inoculated L1210 leukemia cells (1*10e6) in mice by 5.6 mg/kg dosage of compound (qd (x 3), for days 1, 4, 7); assay type: functional, Mus musculus
How it was run: (§1)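 Female mice (~18 g, housed six per cage) received L1210 cells intraperitoneally on day 0. Drug was made fresh and injected at 0.01 mL/g; the stated dose is per injection. Controls received the same volume of 0.154 M NaCl. Survival was followed, with deaths assigned to tumour by necropsy or to drug toxicity by set criteria. Life span is given as mean ± SD.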

L1210 [3] = experiment: Antitumor activity expressed as life span was determined against inoculated L1210 leukemia cells (1*10e6) in mice by 90 mg/kg dosage of compound (qd (x 3), for days 1, 4, 7); assay type: functional, Mus musculus
How it was run: as §1

L1210 [4] = experiment: Antitumor activity expressed percentage increase in life span was determined against inoculated L1210 leukemia cells (1*10e6) in mice by 50 mg/kg dosage of compound (qd (x 3), for days 1- 7); assay type: functional; details: Mus musculus
How it was run: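 Female mice of about 18 g (BDF1, DBA/2 or C57Bl/6 stocks used) were inoculated intraperitoneally with 1 × 10^6 L1210 cells. Freshly prepared drug was given once daily from about 24 h after inoculation at 0.01 mL/g, with the dose stated per injection. Controls received 0.154 M NaCl, and groups held 6 mice. %ILS was taken from mean survival, with mice alive at 60 days or more counted as 60 days.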

B16 melanoma (mouse) [5] = experiment: Antitumor activity was evaluated by measuring mean life span in tumor (B16 melanoma) inoculated mice at 22.5 mg/kg (qd3hx8),days 1,4,7,10,13,16
B16 melanoma (mouse) [6] = experiment: Antitumor activity expressed percentage increase in life span was determined against inoculated B16 melanoma in mice by 22.5 mg/kg dosage of compound (qd3hx8), for days 1,4,7,10,13,16
L1210 [7] = experiment: Antitumor activity expressed as life span was determined against inoculated L1210 leukemia cells (1*10e6) in mice by 5.6 mg/kg dosage of compound (qd (x 3), for days 1, 4, 7,10,13,16); assay type: functional, Mus musculus
How it was run: as §1

L1210 [8] = experiment: Antitumor activity expressed as life span was determined against inoculated L1210 leukemia cells (1*10e6) in mice by 140 mg/kg dosage of compound (qd (x 3), for days 1, 4, 7); assay type: functional, Mus musculus
How it was run: as §1

L1210 [9] = experiment: Antitumor activity expressed percentage increase in life span was determined against inoculated L1210 leukemia cells (1*10e6) in mice by 5.6 mg/kg dosage of compound (qd (x 3), for days 1, 4, 7,10,13,16); assay type: functional; details: Mus musculus
L1210 [10] = experiment: Antitumor activity expressed percentage increase in life span was determined against inoculated L1210 leukemia cells (1*10e6) in mice by 22.5 mg/kg dosage of compound (qd (x 3), for days 1, 4, 7,10,13,16); assay type: functional; details: Mus musculus
How it was run: (§2)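 L1210 cells were given intraperitoneally to female mice (~18 g). Freshly prepared drug was injected at 0.01 mL/g, dose per injection, and saline-injected controls were run. The end point was duration of survival. ILS was calculated as percent increase in mean life span over controls. Mice surviving 60 days or more counted as long-term survivors, scored as 60 days.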

L1210 [11] = experiment: Antitumor activity expressed percentage increase in life span was determined against inoculated L1210 leukemia cells (1*10e6) in mice by 11.3 mg/kg dosage of compound (qd (x 3), for days 1, 4, 7,10,13,16); assay type: functional; details: Mus musculus
How it was run: as §2

B16 melanoma (mouse) [12] = experiment: Antitumor activity expressed percentage increase in life span was determined against inoculated B16 melanoma in mice by 22.5 mg/kg dosage of compound (qd3hx8), for days 1,4,7,10
L1210 [13] = experiment: Antitumor activity expressed percentage increase in life span was determined against inoculated L1210 leukemia cells (1*10e5) in mice by 45 mg/kg dosage of compound (qd (x 3), for days 1, 4, 7); assay type: functional; details: Mus musculus
How it was run: as §2

L1210 [14] = experiment: Antitumor activity expressed percentage increase in life span was determined against inoculated L1210 leukemia cells (1*10e5) in mice by 5.6 mg/kg dosage of compound (qd (x 3), for days 1, 4, 7); assay type: functional; details: Mus musculus
How it was run: as §2

L1210 [15] = experiment: Antitumor activity expressed percentage increase in life span was determined against inoculated L1210 leukemia cells (1*10e6) in mice by 140 mg/kg dosage of compound (qd (x 3), for days 1, 4, 7); assay type: functional; details: Mus musculus
How it was run: as §2

L1210 [16] = experiment: Antitumor activity expressed as life span was determined against inoculated L1210 leukemia cells (1*10e6) in mice by 45 mg/kg dosage of compound (qd (x 3), for days 1, 4, 7); assay type: functional, Mus musculus
How it was run: as §1

M5076 = experiment: Antitumor activity was evaluated by measuring mean life span in tumor (M5076) inoculated mice at 5.6 mg/kg (qd3hx8),days 1-34; assay type: functional, Mus musculus
How it was run: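 Female mice of about 18 g received subcutaneous M5076 implants matching those used for serial passage. Drug was freshly prepared and injected at 0.01 mL/g every 3 h (×8) on every 3rd day from day 1 to day 34, with the dose stated per injection. Controls received 0.154 M NaCl. Groups held 18 mice (11 in one group). Mean life span was reported as mean ± SD, and tumor volume was also assessed.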

L1210 [17] = experiment: Antitumor activity expressed as life span was determined against inoculated L1210 leukemia cells (1*10e5) in mice by 22.5 mg/kg dosage of compound (qd (x 3), for days 1, 4, 7); assay type: functional, Mus musculus
How it was run: as §1

L1210 [18] = experiment: Antitumor activity expressed percentage increase in life span was determined against inoculated L1210 leukemia cells (1*10e5) in mice by 22.5 mg/kg dosage of compound (qd (x 3), for days 1, 4, 7); assay type: functional; details: Mus musculus
How it was run: as §2

L1210 [19] = experiment: Antitumor activity expressed percentage increase in life span was determined against inoculated L1210 leukemia cells (1*10e6) in mice by 110 mg/kg dosage of compound (qd (x 3), for days 1, 4, 7); assay type: functional; details: Mus musculus
How it was run: as §2

L1210 [20] = experiment: Antitumor activity expressed as life span was determined against inoculated L1210 leukemia cells (1*10e6) in mice by 11.3 mg/kg dosage of compound (qd (x 3), for days 1, 4, 7); assay type: functional, Mus musculus
How it was run: as §1

L1210 [21] = experiment: Antitumor activity expressed percentage increase in life span was determined against inoculated L1210 leukemia cells (1*10e6) in mice by 5.6 mg/kg dosage of compound (qd (x 3), for days 1, 4, 7); assay type: functional; details: Mus musculus
How it was run: as §2

B16 melanoma (mouse) [22] = experiment: Antitumor activity was evaluated by measuring mean life span in tumor (B16 melanoma) inoculated mice at 11.3 mg/kg (qd3hx8),days 1,4,7,10
L1210 [23] = experiment: Antitumor activity expressed percentage increase in life span was determined against inoculated L1210 leukemia cells (1*10e5) in mice by 22.5 mg/kg dosage of compound (qd (x 3), for days 1, 4, 7,10,13,16); assay type: functional; details: Mus musculus
How it was run: as §2

Question: For `Nc1nc(Br)nc2c1ncn2[C@H]1C[C@H](O)[C@@H](CO)O1`, which ILS at 11.3 mg/kg (B16 melanoma (mouse) [1]) is on record?
Answer: The ILS at 11.3 mg/kg was 66%.

Question: And the Life span (L1210 [2])?
Answer: The Life span was 11.08 days.

Question: What about the Life span (L1210 [3]) of the same compound?
Answer: The Life span was 7 days.

Question: And the ILS at 50 mg/kg (L1210 [4])?
Answer: Its ILS at 50 mg/kg is 42%.

Question: And the Life span (B16 melanoma (mouse) [5])?
Answer: The Life span was 19.22 days.

Question: And the ILS at 22.5 mg/kg (B16 melanoma (mouse) [6])?
Answer: The ILS at 22.5 mg/kg was 10%.

Question: And the Life span (L1210 [7])?
Answer: The Life span was 10.5 days.

Question: What about the Life span (L1210 [8]) of the same compound?
Answer: Its Life span is 8 days.

Question: What about the ILS at 5.6 mg/kg (L1210 [9]) of the same compound?
Answer: The ILS at 5.6 mg/kg was 48%.

Question: What about the ILS at 22.5 mg/kg (L1210 [10]) of the same compound?
Answer: The ILS at 22.5 mg/kg was 127%.

Question: And the ILS at 11.3 mg/kg (L1210 [11])?
Answer: Its ILS at 11.3 mg/kg is 86%.

Question: And the ILS at 22.5 mg/kg (B16 melanoma (mouse) [12])?
Answer: Its ILS at 22.5 mg/kg is 50%.

Question: What about the ILS at 45 mg/kg (L1210 [13]) of the same compound?
Answer: Its ILS at 45 mg/kg is 417%.

Question: What about the ILS at 5.6 mg/kg (L1210 [14]) of the same compound?
Answer: The ILS at 5.6 mg/kg was 60%.

Question: What about the ILS at 140 mg/kg (L1210 [15]) of the same compound?
Answer: The ILS at 140 mg/kg was 26%.

Question: What about the Life span (L1210 [16]) of the same compound?
Answer: The Life span was 13.5 days.

Question: What about the Life span (M5076) of the same compound?
Answer: The Life span was 34.44 days.

Question: What about the Life span (L1210 [17]) of the same compound?
Answer: The Life span was 23.75 days.

Question: And the ILS at 22.5 mg/kg (L1210 [18])?
Answer: Its ILS at 22.5 mg/kg is 224%.

Question: And the ILS at 110 mg/kg (L1210 [19])?
Answer: The ILS at 110 mg/kg was 29%.

Question: What about the Life span (L1210 [20]) of the same compound?
Answer: The Life span was 12.92 days.

Question: What about the ILS at 5.6 mg/kg (L1210 [21]) of the same compound?
Answer: The ILS at 5.6 mg/kg was 75%.

Question: And the Life span (B16 melanoma (mouse) [22])?
Answer: Its Life span is 23.11 days.

Question: What about the ILS at 22.5 mg/kg (L1210 [23]) of the same compound?
Answer: Its ILS at 22.5 mg/kg is 153%.
